# Bioassay records (PubChem)
# Most compounds without a hit are left out; they make up all but 2.9% or so of the library.
# TRPC4 act: activators of mouse TRPC4 channel, primary screen, Fluo4 calcium, HEK293 TRPC4beta/mu-opioid cells. 310,000 tested, 0.49% active. Fluo4 calcium fluorescence; hits give high values. B-score at 10 µM. Short transient receptor potential channel 4 (Mus musculus), Q9QUQ5;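 active = B-score above 5 SD of library B-scores, and initial fluorescence ratio not above library mean plus 5 SD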;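 note: positive B-score marks a calcium rise read as TRPC4 activation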
#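 Test system: HEK293 cells stably co-expressing mouse TRPC4beta and mu-opioid receptor | Schedule: Fluo4 dye loading 45 min at room temperature, 110 s recording | Measured by: Kinetic Fluo4 calcium fluorescence, 5 s baseline at 1 Hz | Evaluation: B score of integrated ratio | Controls: Buffer (low) and maximal DAMGO (high)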
# TRPC6 inh: mouse TRPC6 channel inhibitors, primary screen, cell-based, HEK293, membrane potential dye; Short transient receptor potential channel 6 (Mus musculus), Q61143; ACh-evoked depolarization; hits give low values; B-score at 10 µM; 310,000 tested, 1.1% active; AID 2553, 2010;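 active = B-score under library mean minus 3 SD, initial fluorescence not abnormally high, positive integrated signal ratio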;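 note: B-score derived from integrated fluorescence ratio over the kinetic read; more negative B-score means stronger inhibition of depolarization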
# Kir21 inh: inhibitors of mouse Kir2.1 inward-rectifier potassium channel; Inward rectifier potassium channel 2 (Mus musculus), P35561; HEK293-Kir2.1, FluxOR thallium flux fluorescence; hits give low values; 310,000 tested, 0.85% active; B-score at 10 µM;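 active = fluorescence ratio B-score at or below minus 3 SD of library scores, with starting-brightness B-score within 2 SD, cut at about -4.2 in these data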;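 note: channel flux triggered by added potassium and thallium sulfate stimulus; B-score of peak minus minimum fluorescence over baseline after thallium stimulus; more negative B-score means stronger Kir2.1 block with less thallium influx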
# Target sequence (P35561 whole entry, looked up): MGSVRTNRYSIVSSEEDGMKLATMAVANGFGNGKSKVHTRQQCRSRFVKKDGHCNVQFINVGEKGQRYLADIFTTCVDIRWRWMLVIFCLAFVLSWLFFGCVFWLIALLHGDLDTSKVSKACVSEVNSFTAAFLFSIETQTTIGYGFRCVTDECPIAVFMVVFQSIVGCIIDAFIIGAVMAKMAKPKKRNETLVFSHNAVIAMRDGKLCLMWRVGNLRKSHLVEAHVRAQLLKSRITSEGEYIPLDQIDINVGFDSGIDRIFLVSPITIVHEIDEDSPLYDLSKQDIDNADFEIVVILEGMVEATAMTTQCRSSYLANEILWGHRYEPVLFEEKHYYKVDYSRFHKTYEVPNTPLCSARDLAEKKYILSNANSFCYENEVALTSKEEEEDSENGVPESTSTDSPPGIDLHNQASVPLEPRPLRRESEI
# TRPC4 inh: inhibitors of mouse TRPC4 channel, primary screen, Fluo4 calcium, HEK293 TRPC4beta/mu-opioid cells | 300,000 tested, 0.39% active | Short transient receptor potential channel 4 (Mus musculus), Q9QUQ5 | AID 2247, 2010 | DAMGO-evoked Fluo4 calcium flux; hits give low values | B-score at 10 µM;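 active = B-score over 3 SD under the library average, no early fluorescence shift, positive overall ratio signal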
#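 Signal: kinetic Fluo4 fluorescence imaging of calcium influx. Material: stable TRPC4beta/mu-opioid receptor HEK293 cells. Probe or stimulus: DAMGO in two steps, submaximal then maximal.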
# TRPC4 potent: positive allosteric modulators of TRPC4, primary screen, cell-based, mouse TRPC4beta, HEK293 mu-opioid, Fluo-4 calcium; AID 2227, 2009; Short transient receptor potential channel 4 (Mus musculus), Q9QUQ5; 310,000 tested, 0.42% active; DAMGO EC20, Fluo-4 Ca2+ flux; hits give high values; B-score at 10 µM;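 active = B-score of calcium response area above 5 SD of library B-scores, with initial fluorescence ratio within 5 SD of library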
# TRPC6 act: mouse TRPC6 channel activators, primary screen, cell-based, HEK293, membrane potential dye | B-score at 10 µM | 310,000 tested, 0.13% active | HEK293-TRPC6 membrane potential dye fluorescence; hits give high values;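 active = B-score of the integrated fluorescence ratio above library mean plus 3 SD, and starting fluorescence ratio within library mean plus 5 SD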;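 note: higher score means more depolarization so channel activation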
# A number is an active result; - = inactive.
SMILES,TRPC4 act,TRPC6 inh,Kir21 inh,TRPC4 inh,TRPC4 potent,TRPC6 act
CC1(C)CC2CC(C)(CN2C(=O)COC(=O)c2n[nH]c(=O)c3ccccc23)C1 (configuration not stated),-,-,-,-,11,-
Cc1nnc(N/N=C/C(C)c2ccccc2)[nH]c1=O (configuration not stated),-,-,-,-,-,-
COc1ccccc1N1CCN(C(=O)C2CCN(C(=O)c3ccccc3C)CC2)CC1,-,-,-,-,-,-
CN(C)C(CNc1ncnc2sccc12)c1cccs1 (configuration not stated),70,-,-,-,-,-
Cc1ccccc1C(=O)OC1CCCN(C)C1 (configuration not stated),-,-,-,-,14,-
COC(=O)CSC1=NS(=O)(=O)c2ccccc21,-,-,-5.8,-,-,-
COc1ccc(CCNC/C=C/c2ccccc2)cc1,106,-,-8.37,-,-,-
COc1cc2cc(C(N)=O)c(N)nc2cc1OC,-,-,-,-,13,-
CC(=O)NCc1ccc(C(=O)CCl)s1,-,-,-,-,-,-
N=c1n(CCN2CCCCC2)c2ccccc2n1CC(O)c1cccc(Br)c1 (configuration not stated),-,-,-6.8,-,-,-
CC(NC(=O)/C(C#N)=C/c1ccc([N+](=O)[O-])o1)c1ccccc1 (configuration not stated),-,-,-7.7,-,-,-
COC(=O)Cc1[nH]nc2c1C1(C(=O)N(Cc3ccc(Cl)cc3)c3ccccc31)C(C#N)=C(N)O2 (configuration not stated),-,-,-,-,-,-
CC1CCCC(NC(=O)CCCn2ncn3c(cc4occc43)c2=O)C1C (configuration not stated),-,-,-,-,-,-
C/C=C/Cn1c(SCCCc2ccccc2)nc2c1c(=O)[nH]c(=O)n2C,-,-,-,-,86,-
O=C(CSc1nnc(-c2cccnc2)n1Cc1ccco1)c1ccc(Br)cc1,-,-,-5.94,-,-,-
O=C(NC(=S)Nc1ccc(F)c(Cl)c1)C1CC1,-,-,-,-,-,-
CS(=O)(=O)N(CC(=O)N1CCc2ccccc2C1)c1cccc([N+](=O)[O-])c1,-,-,-,-,-,-
COc1ccc(C(=O)NC(=S)NNC(=O)c2ccc(C)cc2)cc1,189,-,-,-,-,-
COc1ccc(NC2c3ncccc3C(=O)N2Cc2ccccc2)c(OC)c1 (configuration not stated),-,-,-,-,-,-
COc1ccc(-c2csc3nc(C)nc(N4CCN(C(C)=O)CC4)c23)cc1OC,-,-,-,-,-,-
CN(C)C(CNC(=S)Nc1ccccc1)c1cccnc1 (configuration not stated),75,-,-,-,-,-
Clc1ccc(OCCN2CCOCC2)cc1Cl,-,-,-,-,-,-
Cc1cc([N+](=O)[O-])nn1Cc1noc(C(=O)NCCc2ccccn2)n1,79,-,-,-,-,-
O=S(=O)(/C(=C/c1ccc(C(F)(F)F)cc1)c1nc2ccccc2[nH]1)c1ccccc1,-,-,-7.58,-,-,-
O=S(=O)(c1ccc2ccccc2c1)N1CCN=C1SCc1cccnc1,-,-,-5.02,-,-,-
CN1CCN(CC/C=C2/c3ccccc3Sc3ccc(S(=O)(=O)N(C)C)cc32)CC1,-,-,-,-,-,-
CCOc1cc(/C=C2\C(=N)N3N=C(C)SC3=NC2=O)ccc1OCCOc1cccc(OC)c1,-,-,-,-,-,-
O=C(O)C1C2C=CC(C2)C1C(=O)N1CCN(C/C=C/c2ccccc2)CC1 (configuration not stated),84,-,-,-,-,-
